In ChEMBL document CHEMBL5523707, “Novel Inhibitory Site Revealed by XAP044 Mode of Action on the Metabotropic Glutamate 7 Receptor Venus Flytrap Domain” (J Med Chem, 2024):
The source made the active and inactive calls. The calls are words filed in the database; no cut-off is given here.

Columns and labels:
[1] = biological target: Metabotropic glutamate receptor 7 (Rattus norvegicus) (UniProt P35400); assay: Antagonist activity against LSP4-202-induced rat mGlu7 activation transfected in HEK293 cells co-transfected with chimeric Gqi9 assessed as decrease in LSP4-202 potency by measuring LSP4-202 maximum efficacy at 30 to 100 uM incubated for 24 hrs by IP-one HTRF assay relative to control; assay type: functional, cell-based; details: filed as antagonist, dose 30-100 µM
Outline: (§1)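 IP-One HTRF IP1 read-out in HEK293 transiently expressing rat mGlu7 plus chimeric Gqα9, 24 h after electroporation. LSP4-2022 concentration-response was tested with derivatives at 30 or 100 µM. Gives pEC50, pEC50/pEC50 control ratio, and max as % of LSP4-2022 maximal effect over basal. Triplicates, n independent experiments; paired t-test.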

[2] = species: Rattus norvegicus; assay: Ratio of pEC50 for antagonist activity against LSP4-202-induced rat mGlu7 activation transfected in HEK293 cells co-transfected with chimeric Gqi9 assessed as decrease in LSP4-202 potency to pEC50 for LSP4-202-induced rat mGlu7 activation transfected in HEK293 cells co-transfected with chimeric Gqi9; assay type: cell-based; outline: as §1
[3] = biological target: T1, Metabotropic glutamate receptor 7 (Rattus norvegicus, UniProt P35400); assay: Antagonist activity against rat mGlu7 activation transfected in HEK293 cells co-transfected with chimeric Gqi9 incubated for 24 hrs in presence of LSP4-2022 by IP-one HTRF assay; assay type: functional, cell-based
Outline: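 Inhibition curves were run with increasing inhibitor concentrations against IP1 production by 30 µM LSP4-2022. Rat mGlu7 was co-expressed with Gqα9 in HEK293 and assayed 24 h post-transfection with IP-One HTRF. IC50/pIC50 are means ± sem of independent experiments in triplicates. pIC50 compared to reference by unpaired t-test.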

[4] = biological target: Metabotropic glutamate receptor 7 (Rattus norvegicus) (UniProt P35400); assay: Competitive antagonist activity against rat mGlu7 receptor assessed as decrease in LSP4-202 effect at 0.3 to 30 uM by Schild plot analysis; details: filed as antagonist, dose 0.3-30 µM
Outline: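 Schild analysis used the shift of LSP4-2022 concentration-response curves in IP-One IP1 assays. Cells were HEK293 co-transfected with rat mGlu7 and Gqα9. Data are means ± sem of 3 to 11 experiments run in triplicates.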

[5] = species: Rattus norvegicus; assay: Ratio of pEC50 for antagonist activity against LSP4-202 induced rat mGlu7 S229A mutant assessed as decrease in LSP4-202 potency by measuring LSP4-202 pEC50 at 30 uM to pEC50 for LSP4-202-induced rat mGlu7 S229A mutant
[6] = species: Rattus norvegicus; assay: Ratio of pEC50 for antagonist activity against LSP4-202 induced rat mGlu7 S229A mutant assessed as decrease in LSP4-202 potency by measuring LSP4-202 pEC50 at 10 uM to pEC50 for LSP4-202-induced rat mGlu7 S229A mutant
[7] = Antagonist activity against LSP4-202-induced rat mGlu7 […] mutant assessed as decrease in LSP4-202 potency by measuring LSP4-202 pEC50 at 30 uM
[8] = species: Rattus norvegicus; assay: Ratio of pEC50 for antagonist activity against LSP4-202 induced rat mGlu7 S229A mutant assessed as decrease in LSP4-202 potency by measuring LSP4-202 pEC50 at 100 uM to pEC50 for LSP4-202-induced rat mGlu7 S229A mutant
[9] = species: Rattus norvegicus; assay: Ratio of pEC50 for antagonist activity against LSP4-202 induced wild type rat mGlu7 assessed as decrease in LSP4-202 potency by measuring LSP4-202 pEC50 at 3 uM to pEC50 for LSP4-202-induced wild type rat mGlu7
[10] = Antagonist activity against LSP4-202-induced rat mGlu7 […] mutant assessed as decrease in LSP4-202 potency by measuring LSP4-202 pEC50 at 10 uM
[11] = Antagonist activity against LSP4-202-induced rat mGlu7 […] mutant assessed as decrease in LSP4-202 potency by measuring LSP4-202 pEC50 at 3 uM
[12] = Antagonist activity against LSP4-202-induced rat mGlu7 […] mutant assessed as decrease in LSP4-202 potency by measuring LSP4-202 pEC50 at 100 uM
[13] = species: Rattus norvegicus; assay: Ratio of pEC50 for antagonist activity against LSP4-202 induced wild type rat mGlu7 assessed as decrease in LSP4-202 potency by measuring LSP4-202 pEC50 at 10 uM to pEC50 for LSP4-202-induced wild type rat mGlu7
[14] = species: Rattus norvegicus; assay: Ratio of pEC50 for antagonist activity against LSP4-202 induced wild type rat mGlu7 assessed as decrease in LSP4-202 potency by measuring LSP4-202 pEC50 at 30 uM to pEC50 for LSP4-202-induced wild type rat mGlu7
[15] = species: Rattus norvegicus; assay: Ratio of pEC50 for antagonist activity against LSP4-202 induced rat mGlu7 S229A mutant assessed as decrease in LSP4-202 potency by measuring LSP4-202 pEC50 at 3 uM to pEC50 for LSP4-202-induced rat mGlu7 S229A mutant
[16] = biological target: Metabotropic glutamate receptor 7 (Rattus norvegicus) (UniProt P35400); assay: Antagonist activity against LSP4-202-induced rat mGlu7 activation transfected in HEK293 cells co-transfected with chimeric Gqi9 assessed as decrease in LSP4-202 potency by measuring LSP4-202 pEC50 incubated for 24 hrs by IP-one HTRF assay; assay type: functional, cell-based; outline: as §1
[17] = biological target: Metabotropic glutamate receptor 7 (Rattus norvegicus, UniProt P35400, K60A); assay: Agonist activity at rat mGlu7 K60A mutant
[18] = biological target: Metabotropic glutamate receptor 7 (Rattus norvegicus, UniProt P35400, N74A); assay: Agonist activity at rat mGlu7 N74A mutant
[19] = Agonist activity at rat mGlu7 Q258R/D262/R263 mutant
[20] = Agonist activity at rat mGlu4 R258Q/D262/R263 mutant
[21] = Agonist activity at rat mGlu7 D314A mutant
[22] = biological target: T1, Metabotropic glutamate receptor 7; assay: Agonist activity at wild type rat mGlu7; assay type: functional
Outline: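 HEK293 cells were transiently transfected by electroporation with rat mGlu7 plasmid plus chimeric Gqα9 to couple to phospholipase C. They were grown in DMEM with 10% FBS on polyornithine-coated wells at 150 000 cells/well.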

[23] = biological target: Metabotropic glutamate receptor 4 (Rattus norvegicus, UniProt P31423, R60A); assay: Agonist activity against rat mGlu4 R60A mutant
[24] = biological target: Metabotropic glutamate receptor 4 (Rattus norvegicus, UniProt P31423); assay: Agonist activity against wild type rat mGlu4; assay type: functional
[25] = biological target: Metabotropic glutamate receptor 4 (Rattus norvegicus, UniProt P31423, S160D); assay: Agonist activity against rat mGlu4 S160D mutant
[26] = Agonist activity at rat mGlu7 S229A mutant
[27] = biological target: Metabotropic glutamate receptor 4 (Rattus norvegicus, UniProt P31423, K74A); assay: Agonist activity against rat mGlu4 K74A mutant
[28] = biological target: Metabotropic glutamate receptor 4 (Rattus norvegicus, UniProt P31423, R258A); assay: Agonist activity at rat mGlu4 R258A mutant
[29] = biological target: Metabotropic glutamate receptor 4 (Rattus norvegicus, UniProt P31423, S160A); assay: Agonist activity against rat mGlu4 S160A mutant
[30] = biological target: Metabotropic glutamate receptor 7 (Rattus norvegicus, UniProt P35400, N74K); assay: Agonist activity at rat mGlu7 N74K mutant
[31] = Agonist activity at rat mGlu4 loop beta-10-alpha7 region
[32] = Agonist activity at rat mGlu7 loop beta10-alpha7 region

Chain of Metabotropic glutamate receptor 7 (Rattus norvegicus) (P35400 whole entry): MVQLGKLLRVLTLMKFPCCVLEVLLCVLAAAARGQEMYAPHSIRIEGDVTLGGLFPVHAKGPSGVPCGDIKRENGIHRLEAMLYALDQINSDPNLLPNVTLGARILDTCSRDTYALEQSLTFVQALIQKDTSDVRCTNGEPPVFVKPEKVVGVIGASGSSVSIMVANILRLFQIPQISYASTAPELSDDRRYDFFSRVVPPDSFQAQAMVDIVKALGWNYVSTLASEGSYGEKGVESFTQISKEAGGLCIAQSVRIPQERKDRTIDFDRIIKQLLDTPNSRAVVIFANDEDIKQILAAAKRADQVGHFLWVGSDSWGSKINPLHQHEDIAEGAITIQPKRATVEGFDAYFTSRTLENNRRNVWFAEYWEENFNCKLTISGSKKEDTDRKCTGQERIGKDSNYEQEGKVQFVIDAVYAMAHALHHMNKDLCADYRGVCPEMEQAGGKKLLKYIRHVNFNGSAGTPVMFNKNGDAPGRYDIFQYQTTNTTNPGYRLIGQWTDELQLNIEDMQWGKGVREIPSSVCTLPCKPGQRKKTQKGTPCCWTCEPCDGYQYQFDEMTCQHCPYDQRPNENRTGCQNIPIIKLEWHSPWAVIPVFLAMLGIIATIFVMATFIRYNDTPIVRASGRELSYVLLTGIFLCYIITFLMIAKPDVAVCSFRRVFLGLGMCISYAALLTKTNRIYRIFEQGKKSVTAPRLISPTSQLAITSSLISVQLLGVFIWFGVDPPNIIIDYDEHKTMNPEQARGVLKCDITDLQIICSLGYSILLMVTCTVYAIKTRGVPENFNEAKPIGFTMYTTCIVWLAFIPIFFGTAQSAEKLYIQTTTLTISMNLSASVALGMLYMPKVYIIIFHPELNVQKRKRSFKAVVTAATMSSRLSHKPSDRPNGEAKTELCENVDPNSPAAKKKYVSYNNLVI
T1 sequence (P35400 whole entry): as above
Chain of Metabotropic glutamate receptor 7 (Rattus norvegicus, UniProt P35400, N74K) (P35400 35-915 N74K limits assumed): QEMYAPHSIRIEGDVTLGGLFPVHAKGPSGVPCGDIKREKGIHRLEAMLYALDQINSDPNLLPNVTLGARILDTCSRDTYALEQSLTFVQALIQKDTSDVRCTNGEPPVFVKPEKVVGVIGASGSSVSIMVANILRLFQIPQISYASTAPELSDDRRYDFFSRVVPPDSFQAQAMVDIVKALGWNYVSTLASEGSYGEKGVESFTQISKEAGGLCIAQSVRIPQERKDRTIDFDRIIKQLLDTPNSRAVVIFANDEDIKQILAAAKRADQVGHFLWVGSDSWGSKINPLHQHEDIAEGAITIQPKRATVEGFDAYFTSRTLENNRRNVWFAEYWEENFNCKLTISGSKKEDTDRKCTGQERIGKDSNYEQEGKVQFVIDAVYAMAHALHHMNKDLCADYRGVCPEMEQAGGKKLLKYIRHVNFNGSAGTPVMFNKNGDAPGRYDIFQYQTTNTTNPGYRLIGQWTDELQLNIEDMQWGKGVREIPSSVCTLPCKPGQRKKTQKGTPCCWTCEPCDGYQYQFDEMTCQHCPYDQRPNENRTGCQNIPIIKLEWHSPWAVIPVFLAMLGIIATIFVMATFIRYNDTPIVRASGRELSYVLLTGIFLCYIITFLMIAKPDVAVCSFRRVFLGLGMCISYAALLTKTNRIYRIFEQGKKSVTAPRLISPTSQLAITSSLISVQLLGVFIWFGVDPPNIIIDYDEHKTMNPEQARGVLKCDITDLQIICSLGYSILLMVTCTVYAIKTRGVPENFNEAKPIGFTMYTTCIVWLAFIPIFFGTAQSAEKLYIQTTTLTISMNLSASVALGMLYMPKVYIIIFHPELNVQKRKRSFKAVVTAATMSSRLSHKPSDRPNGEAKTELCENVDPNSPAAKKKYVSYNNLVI
Chain of Metabotropic glutamate receptor 4 (Rattus norvegicus, UniProt P31423, K74A) (P31423 33-912 K74A limits assumed): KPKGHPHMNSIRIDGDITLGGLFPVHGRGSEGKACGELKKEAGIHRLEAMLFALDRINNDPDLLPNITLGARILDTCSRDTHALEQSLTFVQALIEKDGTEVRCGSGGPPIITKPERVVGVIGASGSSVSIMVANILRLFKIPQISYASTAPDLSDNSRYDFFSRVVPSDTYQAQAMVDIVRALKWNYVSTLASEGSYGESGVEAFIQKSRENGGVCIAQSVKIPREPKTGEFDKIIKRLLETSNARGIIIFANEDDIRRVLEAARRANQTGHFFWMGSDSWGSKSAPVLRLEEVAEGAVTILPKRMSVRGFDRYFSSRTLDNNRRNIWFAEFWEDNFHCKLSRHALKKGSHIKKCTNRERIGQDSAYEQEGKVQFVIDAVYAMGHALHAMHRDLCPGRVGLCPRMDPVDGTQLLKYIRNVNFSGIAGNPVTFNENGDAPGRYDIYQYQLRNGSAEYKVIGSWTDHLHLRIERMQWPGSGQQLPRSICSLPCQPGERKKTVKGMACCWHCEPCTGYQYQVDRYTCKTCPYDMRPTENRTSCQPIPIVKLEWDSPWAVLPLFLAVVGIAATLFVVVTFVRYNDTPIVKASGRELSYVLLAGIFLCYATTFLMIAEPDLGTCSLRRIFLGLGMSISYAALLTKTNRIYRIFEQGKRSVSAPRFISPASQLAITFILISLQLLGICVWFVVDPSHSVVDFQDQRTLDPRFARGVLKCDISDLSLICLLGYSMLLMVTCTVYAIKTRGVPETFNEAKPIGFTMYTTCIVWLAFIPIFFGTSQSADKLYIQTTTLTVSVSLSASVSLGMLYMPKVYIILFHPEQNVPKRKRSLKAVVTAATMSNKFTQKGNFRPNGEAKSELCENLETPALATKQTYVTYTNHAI
Chain of Metabotropic glutamate receptor 4 (Rattus norvegicus, UniProt P31423, R258A) (P31423 33-912 R258A limits assumed): as the sequence (P31423 33-912 K74A limits assumed) above, with A42K, R226A counted along it
Chain of Metabotropic glutamate receptor 4 (Rattus norvegicus, UniProt P31423, S160D) (P31423 33-912 S160D limits assumed): as the sequence (P31423 33-912 K74A limits assumed) above, with A42K, S128D counted along it
Chain of Metabotropic glutamate receptor 4 (Rattus norvegicus, UniProt P31423) (P31423 whole entry): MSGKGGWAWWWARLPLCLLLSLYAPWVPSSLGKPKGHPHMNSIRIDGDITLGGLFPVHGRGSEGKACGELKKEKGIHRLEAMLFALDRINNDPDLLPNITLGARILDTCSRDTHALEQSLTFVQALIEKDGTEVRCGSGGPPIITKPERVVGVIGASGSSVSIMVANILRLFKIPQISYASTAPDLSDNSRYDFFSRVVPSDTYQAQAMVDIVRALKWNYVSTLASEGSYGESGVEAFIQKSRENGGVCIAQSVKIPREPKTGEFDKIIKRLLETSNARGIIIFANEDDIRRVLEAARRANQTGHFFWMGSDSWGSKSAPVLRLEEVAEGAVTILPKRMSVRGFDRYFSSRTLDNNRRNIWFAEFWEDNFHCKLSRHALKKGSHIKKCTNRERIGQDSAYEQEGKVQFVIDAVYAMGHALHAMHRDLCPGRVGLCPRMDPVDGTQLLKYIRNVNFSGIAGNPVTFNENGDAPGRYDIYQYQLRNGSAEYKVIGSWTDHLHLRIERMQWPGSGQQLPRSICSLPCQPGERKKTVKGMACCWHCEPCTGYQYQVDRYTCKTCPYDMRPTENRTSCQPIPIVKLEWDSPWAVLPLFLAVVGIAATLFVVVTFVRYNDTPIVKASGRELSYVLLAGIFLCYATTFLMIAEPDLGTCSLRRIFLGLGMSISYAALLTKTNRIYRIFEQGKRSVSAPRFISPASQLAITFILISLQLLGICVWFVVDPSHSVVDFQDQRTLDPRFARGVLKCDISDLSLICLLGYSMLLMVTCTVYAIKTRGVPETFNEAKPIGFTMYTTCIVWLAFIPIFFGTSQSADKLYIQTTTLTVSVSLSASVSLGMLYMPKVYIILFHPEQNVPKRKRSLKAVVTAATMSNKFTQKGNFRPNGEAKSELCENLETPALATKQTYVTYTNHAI
Chain of Metabotropic glutamate receptor 4 (Rattus norvegicus, UniProt P31423, S160A) (P31423 33-912 S160A limits assumed): as the sequence (P31423 33-912 K74A limits assumed) above, with A42K, S128A counted along it
Chain of Metabotropic glutamate receptor 7 (Rattus norvegicus, UniProt P35400, K60A) (P35400 35-915 K60A limits assumed): as the sequence (P35400 35-915 N74K limits assumed) above, with K26A, K40N counted along it
Chain of Metabotropic glutamate receptor 4 (Rattus norvegicus, UniProt P31423, R60A) (P31423 33-912 R60A limits assumed): as the sequence (P31423 33-912 K74A limits assumed) above, with R28A, A42K counted along it
Chain of Metabotropic glutamate receptor 7 (Rattus norvegicus, UniProt P35400, N74A) (P35400 35-915 N74A limits assumed): as the sequence (P35400 35-915 N74K limits assumed) above, with K40A counted along it

SMILES	Emax [1] [%]	Ratio [2]	also measured
O=C(COc1ccc(C(F)(F)F)cc1)c1ccc(O)cc1	101	0.91	
O=C(COc1ccc([N+](=O)[O-])cc1)c1ccc(O)cc1	98.5	0.87	
O=C(COc1ccc(Br)cc1F)c1cc(F)c(O)c(F)c1		< 0.6	IC50 ([3]; read-out: IC50): 1.25 µM; IC50 ([3]; read-out: pIC50 (converted)): 1.15 µM; Activity [4]: Active
O=C(COc1ccc(Br)cc1Br)c1ccc(O)cc1	96.1	0.97	
O=C(COc1ccc(Br)cc1Cl)c1ccc(O)cc1	93.3	0.95	
O=C(COc1ccc([N+](=O)[O-])c([N+](=O)[O-])c1)c1ccc(O)cc1	101	1	
N#Cc1c(F)cc(OCC(=O)c2ccc(O)cc2)cc1F	94.2	1.03	
O=C(COc1ccc(Br)cc1F)c1ccc(O)c(F)c1		< 0.6	Ratio [5]: 0.91; Ratio [6]: 0.97; EC50 [7]: 21.7 µM; pEC50 [7]: 4.68; IC50 ([3]; read-out: IC50): 0.95 µM; IC50 ([3]; read-out: pIC50 (converted)): 0.851 µM; Ratio [8]: 0.82; Ratio [9]: 0.82; Activity [4]: Active; EC50 [10]: 9.91 µM; pEC50 [10]: 5; EC50 [11]: 6.88 µM; pEC50 [11]: 5.16; EC50 [12]: 60.7 µM; pEC50 [12]: 4.25; Ratio [13]: 0.72; Ratio [14]: 0.59; Ratio [15]: 1
COc1ccc(C(=O)COc2ccc([N+](=O)[O-])cc2)cc1	85.2	0.95	
O=c1c2ccc(F)cc2oc2c1oc1ccc(I)cc12			inhibition [16]: inactive
COc1ccc(C(=O)COc2ccc(C(F)(F)F)cc2)cc1	96.6	0.97	
O=Cc1ccc(OCC(=O)c2ccc(O)cc2)cc1F	106	1	
O=c1c2ccc(O)cc2oc2c1oc1ccc(I)cc12			inhibition [16]: inactive
O=C(COc1ccc(Br)cc1F)c1ccc(O)c(O)c1	90.3	0.76	Ratio [5]: 0.93; Ratio [6]: 0.91; EC50 [7]: 35.7 µM; pEC50 [7]: 4.53; IC50 ([3]; read-out: IC50): 3.44 µM; IC50 ([3]; read-out: pIC50 (converted)): 3.31 µM; Ratio [8]: 0.95; Ratio [9]: 0.91; Activity [4]: Active; EC50 [10]: 38.2 µM; pEC50 [10]: 4.42; EC50 [12]: 27 µM; pEC50 [12]: 4.6; Ratio [13]: 0.85; Ratio [14]: 0.79
O=C(O)c1ccc(OCC(=O)c2ccc(O)cc2)cc1	98.6	1.07	
COc1ccc2c(c1)oc1c(=O)c3ccccc3oc12			inhibition [16]: inactive
O=c1c2ccccc2oc2c1oc1cc(O)ccc12			inhibition [16]: inactive
O=c1c2ccccc2oc2c1oc1ccc(Cl)cc12			inhibition [16]: inactive
O=c1c2ccccc2oc2c1sc1ccccc12			inhibition [16]: inactive

SMILES	Emax [1] [%]	Ratio [2]	also measured
O=c1c2ccc(O)cc2oc2c1oc1cc(I)ccc12			inhibition [16]: inactive
O=C(COc1cccc(O)c1)c1ccc(O)cc1	96.8	1.03	
O=C(COc1ccc(F)cc1F)c1ccc(O)cc1	100	1.04	
NS(=O)(=O)c1ccc(OCC(=O)c2ccc(O)cc2)cc1	89.2	1.06	
Cc1ccc(OCC(=O)c2ccc(O)cc2)cc1	95.4	0.96	
COc1ccc(C(=O)COc2ccc(C#N)cc2)cc1	89.4	0.95	
O=C(COc1ccc(Cl)cc1)c1ccc(O)cc1	98.5	0.83	
N#Cc1ccc(OCC(=O)c2ccc(O)cc2)cc1	92.6	0.89	
O=C(COc1ccc(O)cc1)c1ccc(O)cc1	88.1	1.06	
O=c1c2ccccc2oc2c1oc1ccc(Br)cc12			inhibition [16]: inactive
COc1ccc(OCC(=O)c2ccc(O)cc2)cc1	97.6	0.96	
O=C(COc1ccc(Br)cc1F)c1ccc(O)cc1	87.3	0.76	IC50 ([3]; read-out: IC50): 2.6 µM; IC50 ([3]; read-out: pIC50 (converted)): 2.24 µM
COc1ccc2c(=O)c3oc4ccc(I)cc4c3oc2c1			inhibition [16]: inactive
O=C(COc1c(F)cc(Br)cc1F)c1ccc(O)cc1	94.6	0.85	
O=C(COc1c(Cl)cc(Br)cc1Cl)c1ccc(O)cc1	101	1.01	
N[C@@H](CCP(=O)(O)O)C(=O)O			EC50 [17]: 1980 µM; EC50 [18]: > 100 µM; EC50 [19]: > 100 µM; EC50 [20]: 11.1 µM; EC50 [21]: > 1000 µM; EC50 [22]: > 100 µM; EC50 [23]: 1.16 µM; EC50 [24]: 0.343 µM; EC50 [25]: 12.3 µM; EC50 [26]: 182 µM; EC50 [27]: 0.23 µM; EC50 [28]: 1.87 µM; EC50 [29]: 2.66 µM; EC50 [30]: 10.5 µM; EC50 [31]: 0.505 µM; EC50 [32]: 45 µM
COc1ccc2c(=O)c3oc4cc(I)ccc4c3oc2c1			inhibition [16]: inactive
O=C(COc1ccc(Br)cc1)c1ccc(O)cc1	99.2	0.81	
O=C(COc1ccc(Cl)cc1Cl)c1ccc(O)cc1	92.3	0.94	

Continued, in another order:

Emax [1] [%]	SMILES	Ratio [2]	also measured
80.4	COc1ccc(C(=O)COc2ccc(I)cc2)cc1OC	1.05	
96	COc1ccc(OCC(=O)c2ccc(O)cc2)cc1OC	0.99	
97.5	Cc1cc(OCC(=O)c2ccc(O)cc2)ccc1I	0.96	
98.3	O=C(COc1ccc(I)cc1)c1ccc(O)cc1	0.83	
95.9	COc1ccc(C(=O)COc2ccc(I)c(C)c2)cc1	0.97	
102	O=C(COc1cccc(I)c1)c1ccc(O)cc1	1.02	
98.3	Cc1cc(I)ccc1OCC(=O)c1ccc(O)cc1	0.97	
93.6	COc1ccc(C(=O)COc2ccc(I)cc2)cc1	0.97	
